Source: PubChem
Hits are enriched below; roughly 1.8% of the tested compounds scored in any of these assays.
ABHD4 inh: ABHD4 (mouse) inhibition, primary FP screen. purified mABHD4, FP-Rh probe fluorescence polarization. inhibition, % at 8.92 µM. hit rate 0.54% among 370,000;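 active means inhibition exceeding the mean over every tested compound plus 3 SD, cut at about 30% in these data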
Target sequence (Q8VD66 whole entry, looked up): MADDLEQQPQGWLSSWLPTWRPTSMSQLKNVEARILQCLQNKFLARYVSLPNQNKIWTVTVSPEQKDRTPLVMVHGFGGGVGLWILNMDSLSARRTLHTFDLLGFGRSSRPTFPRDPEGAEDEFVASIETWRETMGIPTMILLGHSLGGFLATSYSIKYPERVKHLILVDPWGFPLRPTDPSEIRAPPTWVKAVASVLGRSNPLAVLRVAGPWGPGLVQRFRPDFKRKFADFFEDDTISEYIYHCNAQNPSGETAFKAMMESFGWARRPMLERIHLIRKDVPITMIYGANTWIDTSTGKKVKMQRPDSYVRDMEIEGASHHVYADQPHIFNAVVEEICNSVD
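Doses – 8.92 µM, single dose · Material – wild-type mouse ABHD4 protein · Replication – single well per compound (singlicate) · Measure – percent inhibition of probe binding, normalized to plate controls · Schedule – 45 min compound pre-incubation plus 60 min probe step, 25 °C · Detection – fluorescence polarization with parallel and perpendicular emission, 525/598 nm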
Tn7 DDE FP: inhibitors of Tn7 peptide binding to human fibrin DD(E). FP displacement of FITC-Tn7 peptide from fibrin DD(E); 0% = median of compound wells per plate. inhibition, % at 8.3 µM. hit rate 0.13% among 370,000. AID 720508;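 active means inhibition above the mean of compounds falling within the control limits plus 3 SD of them, cut at about 14% in these data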
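System: human fibrin DD(E); quantity: Fibrin-DD(E) at 2 µM final; also added: fluorescent Tn7 probe at 0.1 µM; compound dosing: single nominal test concentration of 8.3 µM per compound; schedule: 10 min preincubation, 3 h with tracer, room temperature; detection: fluorescence polarization of the labelled Tn7 tracer; repeats: one replicate per compound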
Tn6 DDE FP: disrupts Tn6 cyclic peptide binding to fibrin D-Dimer-E complex; Fibrin DD(E) TRITC-Tn6 fluorescence polarization displacement; inhibition, % at 8.3 µM; hit rate 0.21% among 370,000; AID 720509;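 active means inhibition above a per-campaign cutoff: mean of compounds within control limits plus 3 SD, cut at about 15% in these data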
SIAE primary: inhibitors of human sialic acid acetylesterase SIAE | Q9HAT2 | SIAE FP-Rh probe binding, fluorescence polarization | inhibition, % at 9.66 µM | hit rate 0.69% among 370,000;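 active means inhibition above a cutoff: mean of compounds within the control limits plus 3 SD of those, cut at about 17% in these data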
TCR CD3 inh: inhibitors of human TCR-CD3 interaction; TAMRA-labeled TCR probe fluorescence, biochemical; inhibition, % at 9.4 µM; hit rate 0.37% among 360,000; AID 651800; in the data active means inhibition above about 19%;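 further: recombinant mutant TCR 2C K166C tagged with TAMRA read by polarization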
HTRA1 inh: inhibitors of human serine peptidase HTRA1 | inhibition, % at 5.96 µM | Q92743 | recombinant HTRA1, FP-rhodamine activity-based probe, fluorescence polarization | hit rate 0.5% among 340,000; in the data active means inhibition above about 36%
ABHD4 confirm: confirmation of mouse ABHD4 inhibitors; hit rate 55% among 1,800; purified mABHD4, FP-Rh probe fluorescence polarization; inhibition, % at 8.92 µM; AID 720658; shares compounds with ABHD4 inh;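 active means mean inhibition across replicates above the hit cutoff set in the primary screen, cut at about 30% in these data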
A number is an active result.

`CN(C)c1ccc(N=C/C=C2\N(C)c3ccccc3C2(C)C)cc1` gave ABHD4 inh 32.0, Tn7 DDE FP inactive, Tn6 DDE FP inactive, SIAE primary inactive, TCR CD3 inh inactive, HTRA1 inh inactive and ABHD4 confirm inactive.
For CCCCCNC(=O)C(c1ccncc1)n1c(=O)c(-c2ccco2)nc2ccccc21 (configuration not stated) the results were ABHD4 inh 32.1, Tn7 DDE FP inactive, Tn6 DDE FP inactive, SIAE primary inactive, TCR CD3 inh inactive and ABHD4 confirm inactive.
CC1CCN(c2ccc(C(=O)O)cc2NS(=O)(=O)c2ccc(C(C)(C)C)cc2)CC1 was read as ABHD4 inh 42.1, Tn7 DDE FP inactive, Tn6 DDE FP inactive, SIAE primary inactive and ABHD4 confirm 51.6.
CC(C)N1CC2(CC(c3ccccc3C(F)(F)F)=NO2)CN1C(=O)c1ccc(C(C)(C)C)cc1 (configuration not stated) was read as ABHD4 inh 53, Tn7 DDE FP inactive, Tn6 DDE FP inactive, SIAE primary inactive, TCR CD3 inh inactive, HTRA1 inh inactive and ABHD4 confirm 43.
Screening COc1ccc(OC)c(NC(=O)C(=O)/C=C(\O)c2cc(OC)ccc2OC)c1 returned ABHD4 inh 34.7, Tn7 DDE FP inactive, Tn6 DDE FP inactive, SIAE primary inactive, TCR CD3 inh inactive, HTRA1 inh inactive and ABHD4 confirm inactive.
COc1cc2ccccc2cc1C(=O)N1CCN(c2ccccn2)CC1 was read as ABHD4 inh inactive, Tn7 DDE FP inactive, Tn6 DDE FP inactive, SIAE primary inactive, TCR CD3 inh inactive and HTRA1 inh inactive.
`O=C(O)CN1C(=O)/C(=C2\SC(=S)N(C(Cc3ccccc3)C(=O)O)C2=O)c2ccccc21` (configuration not stated) gave ABHD4 inh 55.6, Tn7 DDE FP inactive, Tn6 DDE FP inactive, SIAE primary inactive, TCR CD3 inh inactive, HTRA1 inh inactive and ABHD4 confirm 45.1.
Screening CN(Cc1ccccc1)C(=O)OCc1cn(Cc2ccccc2)nn1 returned ABHD4 inh inactive, Tn7 DDE FP inactive, Tn6 DDE FP inactive and SIAE primary inactive.
Cc1cc2nc(CCN(C(=S)NCC(C)C)C3CCCC3)[nH]c2cc1C was read as ABHD4 inh 42.3, Tn7 DDE FP inactive, Tn6 DDE FP inactive, SIAE primary inactive, TCR CD3 inh inactive, HTRA1 inh inactive and ABHD4 confirm 48.2.
For CCCCNc1c(-c2ccc(OC)c(SC(C)CC)c2)nc2ccc(Cl)cn12 (configuration not stated) the results were ABHD4 inh inactive, Tn7 DDE FP inactive, Tn6 DDE FP inactive, SIAE primary inactive, TCR CD3 inh inactive and HTRA1 inh inactive.
Screening Cc1ccccc1CS(=O)(=O)Cc1ccc(C(=O)Nc2cccc(Cl)c2F)o1 returned ABHD4 inh inactive, Tn7 DDE FP inactive, Tn6 DDE FP inactive and SIAE primary inactive.
Screening COC(=O)C1CN(C2CCCC2)CCS(=O)(=O)N1Cc1cn(Cc2ccccc2)nn1 (configuration not stated) returned ABHD4 inh inactive, Tn7 DDE FP inactive, Tn6 DDE FP inactive and SIAE primary inactive.
`CCN(/C=N/c1sc2c(c1C#N)CCCCC2)CC` gave ABHD4 inh 32.3, Tn7 DDE FP inactive, Tn6 DDE FP inactive, SIAE primary inactive, TCR CD3 inh inactive, HTRA1 inh inactive and ABHD4 confirm 35.0.
CC(C)(C)c1ccc(/C=C2\Oc3cc(OC(=O)N4CCOCC4)ccc3C2=O)cc1 was read as ABHD4 inh 67.3, Tn7 DDE FP inactive, Tn6 DDE FP inactive, SIAE primary inactive, TCR CD3 inh inactive, HTRA1 inh inactive and ABHD4 confirm 57.1.
For O=[N+]([O-])c1ccccc1C(=Nc1ccccc1)c1c(O)cc(O)cc1O the results were ABHD4 inh 30.3, Tn7 DDE FP inactive, Tn6 DDE FP inactive, SIAE primary inactive, TCR CD3 inh inactive, HTRA1 inh inactive and ABHD4 confirm inactive.
For [O-]C(=C(C(=S)Nc1cccc2ccccc12)[n+]1cccc(CO)c1)c1ccc(Cl)s1 the results were ABHD4 inh 30.4, Tn7 DDE FP inactive, Tn6 DDE FP inactive, SIAE primary inactive, TCR CD3 inh inactive, HTRA1 inh inactive and ABHD4 confirm 62.8.
For Cn1c(CN2CCCCC2)nc2cc(NC(=O)c3ccccc3Cl)ccc21 the results were ABHD4 inh inactive, Tn7 DDE FP inactive, Tn6 DDE FP inactive, SIAE primary inactive, TCR CD3 inh inactive and HTRA1 inh inactive.
